Data published in ChEMBL document CHEMBL1144556, “Design, synthesis, and SAR analysis of novel selective sigma1 ligands” (Bioorg Med Chem, 2007).

Experiments:
Cavia porcellus = species on record: Cavia porcellus; test: Selectivity for sigma 1 receptor over sigma 2 receptor in guinea pig brain membranes; type: cell membranes; conditions: Membrane
[1] = target: Sigma non-opioid intracellular receptor 1 (Cavia porcellus, UniProt Q60492); test: Displacement of [3H](+)-pentazocine from sigma 1 receptor in guinea pig brain membrane; type: cell membranes
Chain of Sigma non-opioid intracellular receptor 1 (Q60492 whole entry): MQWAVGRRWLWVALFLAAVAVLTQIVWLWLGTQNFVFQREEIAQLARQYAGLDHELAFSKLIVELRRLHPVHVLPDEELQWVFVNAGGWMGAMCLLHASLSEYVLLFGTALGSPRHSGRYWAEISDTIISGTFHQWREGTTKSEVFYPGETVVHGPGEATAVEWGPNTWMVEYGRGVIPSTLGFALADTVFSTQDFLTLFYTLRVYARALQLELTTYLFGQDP
Procedure, shortened: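 Guinea pig brain (minus cerebella) membranes were homogenized in ice-cold 0.32 M sucrose, pH 7.4, washed in 10 mM Tris-HCl, pH 7.4, and stored at −80 °C. Tritiated (+)-pentazocine (28 Ci/mmol; Kd 1.6 ± 0.3 nM, n = 3) was incubated with test compounds from 10^-11 to 10^-5 M in Tris-HCl, pH 7.4, for 150 min at 37 °C. Haloperidol defined nonspecific binding. Reactions were stopped by filtration through PEI-presoaked glass fiber filters.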

[2] = Displacement of [3H]DTG from sigma 2 receptor in guinea pig brain membrane; type: cell membranes, Cavia porcellus
Procedure, shortened: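 Guinea pig brain membranes were incubated with test compounds, with 400 nM (+)-SKF10,047 added to mask σ1 sites. Incubation was in 50 mM Tris-HCl, pH 8.0, for 120 min at room temperature. Reactions were stopped with ice-cold 10 mM Tris-HCl, pH 8.0, and filtered through glass fiber filters presoaked in 0.5% poly(ethylenimine).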

Row | SMILES | Ratio Ki (Cavia porcellus) | Ki [1] [nM] | Ki [2] [nM]
1 | CC(CCN(C)C)c1ccc2ccccc2c1 (stereo not given) | 22.5 | 1.95 | 43.8
2 | C/C(=C\CN(C)C)c1ccc(-c2ccccc2)cc1 | 75.7 | 1.4 | 106
3 | CN(C)CCC(C)(O)c1ccc2ccccc2c1 (racemic) | 6.8 | 25 | 171
4 | COc1ccc2cc(C(C)CCN(C)C)ccc2c1 (racemic) | 26.3 | 2.3 | 60.4
5 | C/C(=C\CN(C)Cc1ccccc1)c1ccc2ccccc2c1 | 111 | 7.88 | 873
6 | COc1ccc2cc(/C(C)=C/CN(C)C)ccc2c1 | 46 | 21.4 | 985

More lines, now with the values ahead:

Row | Ratio Ki (Cavia porcellus) | Ki [1] [nM] | Ki [2] [nM] | SMILES
7 | 7.5 | 19.8 | 148 | C/C(=C\CN(C)C)c1ccc2ccccc2c1
8 | 4.3 | 47.2 | 205 | CC(CCN(C)C)c1cccc2ccccc12 (stereo not given)
9 | 102 | 5.8 | 591 | CC(CCN(C)Cc1ccccc1)c1ccc(-c2ccccc2)cc1 (stereo not given)
10 | 6.1 | 229 | 1390 | C/C(=C\CN(C)C)c1ccc2cc(O)ccc2c1
11 | 12 | 6.32 | 75.7 | C/C(=C\CN(C)Cc1ccccc1)c1ccc(-c2ccccc2)cc1
12 | 6.87 | 102 | 701 | C/C(=C\CN(C)C)c1cccc2ccccc12
13 | 158 | 1.02 | 161 | CC(CCN(C)C)c1ccc(-c2ccccc2)cc1 (stereo not given)
14 | 25.7 | 5.4 | 139 | CC(CCN(C)Cc1ccccc1)c1ccc2ccccc2c1 (stereo not given)
15 | 70 | 19 | 1330 | CC(CCN(C)C)c1ccc2cc(O)ccc2c1 (racemic)
